Measured values as given in ChEMBL document CHEMBL1127066, “Discovery and structure-activity relationship of a series of 1-carba-1-dethiacephems exhibiting activity against methicillin-resistant Staphylococcus aureus” (J Med Chem, 1993).

Legend:
[1] = organism: Rattus norvegicus; experiment: (§1) In vitro plasma protein binding was evaluated using Sprauge-Dawley rat at 20 ug/mL; type: functional
How it was run: (§2)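 Binding was measured by ultrafiltration (Centrifree micropartition) in pooled plasma (ICR mouse, Sprague–Dawley rat, rhesus monkey or human) at a drug concentration of 20 μg/mL.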

[2] = organism: Homo sapiens; experiment: (§3) In vitro plasma protein binding was evaluated by using Human plasma at 20 ug/mL; type: functional; how it was run: as §2
[3] = system: Staphylococcus aureus; experiment: In vitro antimicrobial activity against Staphylococcus aureus X1.1 strain; type: functional
[4] = system: Rattus norvegicus; experiment: Percent urinary recovery (as total antibacterial activity) in rats dosed intravenously with 20 mg/kg; type: ADME, organism-based, Urine; set-up: dose 20 mg/kg, route intravenous; conditions: in vivo, iv
How it was run: (§4)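 Male Sprague–Dawley rats (n = 4) were given 20 mg/kg iv in 0.9% saline through a jugular cannula, with serial plasma samples and cumulative urine collected over 6 h. Urine was collected into 0.1 M citrate, pH 6.5, and samples were stored at -70 °C. Drug was measured by agar well diffusion bioassay (E. coli ATCC4157 or M. luteus ATCC9241) against spiked standard curves. Half-life was 0.693/β from the terminal slope, and urinary recovery was % of dose.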

[5] = organism: Rattus norvegicus; experiment: as §1; type: ADME; how it was run: as §2
[6] = organism: Mus musculus; experiment: In vitro plasma protein binding was evaluated using ICR mouse at 20 ug/mL; type: ADME; how it was run: as §2
[7] = system: Staphylococcus aureus; experiment: In vitro evaluation of antimicrobial activity against heteroresistant Staphylococcus aureus ST 430 strain in trypticase soy broth with 4% sodium chloride; type: functional
[8] = system: Haemophilus influenzae; experiment: In vitro antimicrobial activity against Haemophilus influenzae C.L. strain; type: functional
[9] = system: Staphylococcus epidermidis; experiment: In vitro antimicrobial activity against Staphylococcus epidermidis 270 strain; type: functional
[10] = system: Klebsiella; experiment: In vitro antimicrobial activity against Klebsiella X26 strain; type: functional
[11] = organism: Homo sapiens; experiment: as §3; type: ADME; how it was run: as §2
[12] = Half-life determined in monkeys dosed intravenously with 30 mg/kg; type: ADME, organism-based; set-up: dose 30 mg/kg, route intravenous; conditions: simiiformes, in vivo, iv
How it was run: (§5)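 Male rhesus monkeys (n = 4) received 30 mg/kg iv in 0.9% saline. Cephalic-vein plasma was sampled over 8 h, and 0–24 h cumulative urine was collected in metabolism cages into 0.1 M sodium citrate, pH 6.5. Antibacterial activity was quantified by agar well diffusion bioassay against plasma- or citrate-based standard curves. Half-life was 0.693/β from the terminal phase, and urinary recovery was % of administered dose.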

[13] = system: Pseudomonas aeruginosa; experiment: Antimicrobial activity against Pseudomonas PS18 strain; type: functional
[14] = system: Staphylococcus aureus; experiment: In vitro antimicrobial activity against Staphylococcus aureus X400 strain; type: functional
[15] = system: Staphylococcus epidermidis; experiment: In vitro antimicrobial activity against Staphylococcus epidermidis 222 strain; type: functional
[16] = system: Staphylococcus aureus; experiment: In vitro evaluation of antimicrobial activity against heteroresistant Staphylococcus aureus ST 430 strain in trypticase soy broth; type: functional
[17] = system: Escherichia coli; experiment: In vitro evaluation of antimicrobial activity against Escherichia coli EC14 strain; type: functional
[18] = Maximum concentration determined in rats dosed intravenously with 20 mg/kg; type: ADME, organism-based; set-up: dose 20 mg/kg, route intravenous; conditions: rat, in vivo, iv; how it was run: as §4
[19] = system: Enterobacter cloacae; experiment: In vitro evaluation of antimicrobial activity against Enterobacter cloacae EB5 strain; type: functional
[20] = system: Pseudomonas aeruginosa; experiment: In vitro antimicrobial activity against Pseudomonas X239 strain; type: functional
[21] = Maximum concentration determined in monkeys dosed intravenously with 30 mg/kg; type: ADME, organism-based; set-up: dose 30 mg/kg, route intravenous; conditions: simiiformes, in vivo, iv; how it was run: as §5
[22] = Percent urinary recovery (as total antibacterial activity) in monkeys dosed intravenously with 30 mg/kg; type: ADME, organism-based, Urine; set-up: dose 30 mg/kg, route intravenous; conditions: simiiformes, in vivo, iv; how it was run: as §5
[23] = system: Rhesus monkey; experiment: In vitro plasma protein binding was evaluated by using rhesus monkey at 20 ug/mL; type: ADME, Macaca mulatta; how it was run: as §2
[24] = system: Staphylococcus aureus; experiment: In vitro antimicrobial activity against Staphylococcus aureus S13E strain; type: functional
[25] = Half-life determined in rats dosed intravenously with 20 mg/kg; type: ADME, organism-based; set-up: dose 20 mg/kg, route intravenous; conditions: rat, in vivo, iv; how it was run: as §4
[26] = system: Staphylococcus aureus; experiment: In vitro evaluation of antimicrobial activity against 31 strains of heteroresistant Staphylococcus aureus in trypticase soy broth with 4% sodium chloride; type: functional
[27] = system: Streptococcus pneumoniae; experiment: In vitro antimicrobial activity against Streptococcus pneumoniae PARK strain; type: functional

Row | Structure (SMILES) | MIC [3] | Bound [5] | Bound [6] | MIC [8] | MIC [9] | MIC [10] | Bound [11] | MIC [13] | MIC [14] | MIC [15] | MIC [17] | MIC [19] | MIC [20] | Bound [23] | MIC [24] | MIC [27] | other results
1 | CO/N=C(\C(=O)N[C@@H]1C(=O)N2C(C(=O)O)=C(CSc3nc(=O)c(O)nn3C)CS[C@H]12)c1csc(N)n1 [CEFTRIAXONE] |  |  |  |  |  |  |  |  |  |  |  |  |  |  |  |  | Bound [1]: 88.5%; Bound [2]: 94%
2 | Nc1nc(/C(=N\OCCF)C(=O)N[C@@H]2C(=O)N3C(C(=O)[O-])=C(Sc4nc5cnccc5s4)CC[C@H]23)cs1.[Na+] | 0.125 µg/mL | 95% | 88.5% | 0.03 µg/mL | 2 µg/mL | 0.03 µg/mL | 96.6% | 32 µg/mL | 4 µg/mL | 0.5 µg/mL | 0.06 µg/mL | 1 µg/mL | 32 µg/mL | 98.5% | 0.5 µg/mL | < 0.008 µg/mL | Recovery [4]: 37.2%; MIC [7]: 1 µg/mL; half-life [12]: 58.4 min; MIC [16]: 0.5 µg/mL; Cmax [18]: 56.7 µg/mL; Cmax [21]: 343 µg/mL; Recovery [22]: 46.8%; half-life [25]: 35.1 min; MIC [26]: 2.6 µg/mL
3 | Nc1nc(/C(=N\OCCF)C(=O)N[C@@H]2C(=O)N3C(C(=O)[O-])=C(Sc4nncs4)CC[C@H]23)cs1.[Na+] | 0.125 µg/mL | 63.1% | 36.2% | 0.015 µg/mL | 0.06 µg/mL | 0.015 µg/mL | 36% | 32 µg/mL | 64 µg/mL | 0.5 µg/mL | 0.03 µg/mL | 0.5 µg/mL | > 128 µg/mL | 49.1% | 16 µg/mL | < 0.008 µg/mL | 
